The source of these data is ChEMBL document CHEMBL1155700, “Cancer chemopreventive agents. New depsidones from Garcinia plants” (J Nat Prod, 2001).

The subject of data set [1] is Raji. The data set is described as follows: Inhibition of 12-O-tetradecanoylphorbol-13-acetate-induced EBV-early antigen activation in human Raji cells assessed as EA activation at 1000 molar ratio after 48 hrs relative to TPA. Type of data set: cell-based. The arrangement: scale not given: the % may be the effect or the level left. The conditions noted are these: human gammaherpesvirus 4. Summed up: (§1)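 Raji cells at 10⁶ cells/mL were resuspended in RPMI 1640/10% FCS containing 4 mM n-butyric acid inducer, 32 pmol TPA (20 ng/mL) and 32, 16, 3.2 or 0.32 nmol compound (DMSO), then held 48 h at 37 °C. EA-positive cells were scored blind, at least 500 cells per assay. Activation is expressed as % of the TPA-only positive control (100%), mean ± SD. IC50 is given as mol ratio/TPA.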

The nature of data set [2]: Inhibition of 12-O-tetradecanoylphorbol-13-acetate-induced EBV-early antigen activation in human Raji cells assessed as EA activation per 32 pmol TPA after 48 hrs. Type of data set: cell-based, human gammaherpesvirus 4. Summed up:
as §1

The test system of data set [3] is Raji. The data set is described as follows: Inhibition of 12-O-tetradecanoylphorbol-13-acetate-induced EBV-early antigen activation in human Raji cells assessed as EA activation at 10 molar ratio after 48 hrs relative to TPA. The data set is classed as cell-based. On the set-up: scale not given: the % may be the effect or the level left. The conditions noted are these: human gammaherpesvirus 4. The method in brief: as §1

A short description of data set [4]: Cytotoxicity against human Raji cells assessed as cell viability at 10 molar ratio after 48 hrs by trypan blue staining relative to TPA. Type of data set: cell-based. The conditions noted are these: read-out: Activity. Summed up:
(§2)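 Raji cells grown to 10⁶ cells/mL, pelleted, resuspended in RPMI 1640 with 10% FCS, 4 mM n-butyric acid, 32 pmol TPA (20 ng/mL in DMSO) plus test compound in DMSO (0.32–32 nmol; mole ratio to TPA 10–1000). After 48 h at 37 °C, cell number and viability were counted on a hemocytometer by Trypan Blue exclusion. At least 60% viability was required for valid EA data.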

Data set [5] is described as follows: Cytotoxicity against human Raji cells assessed as cell viability at 1000 molar ratio after 48 hrs by trypan blue staining relative to TPA. Type of data set: cell-based. The conditions noted are these: read-out: Activity. Summed up: as §2
The subject of data set [6] is Raji. The experiment in a line: Inhibition of 12-O-tetradecanoylphorbol-13-acetate-induced EBV-early antigen activation in human Raji cells assessed as EA activation at 500 molar ratio after 48 hrs relative to TPA. Type of data set: cell-based. The arrangement: scale not given: the % may be the effect or the level left. The note with it: human gammaherpesvirus 4. Summed up: as §1

Data set [7] can be described thus: Cytotoxicity against human Raji cells assessed as cell viability at 500 molar ratio after 48 hrs by trypan blue staining relative to TPA. The note with it: read-out: Activity. The data set is classed as cell-based. The method in brief: as §2
Data set [8] is described as follows: Cytotoxicity against human Raji cells assessed as cell viability at 100 molar ratio after 48 hrs by trypan blue staining relative to TPA. The data set is classed as cell-based. The note with it: read-out: Activity. The method in brief: as §2
Data set [9] relates to Raji. The experiment in a line: Inhibition of 12-O-tetradecanoylphorbol-13-acetate-induced EBV-early antigen activation in human Raji cells assessed as EA activation at 100 molar ratio after 48 hrs relative to TPA. Type of data set: cell-based. The arrangement: scale not given: the % may be the effect or the level left. The conditions noted are these: human gammaherpesvirus 4. The method in brief: as §1

With `CC1=C(/C=C/C(C)=C/C=C/C(C)=C/C=C/C=C(C)/C=C/C=C(C)/C=C/C2=C(C)CCCC2(C)C)C(C)(C)CCC1` [BETA CAROTENE], the Activity in [1] came to 9.1%; in data set [3] it was 100%. Also, the IC50 in [2] came out at 400 molar ratio.
With `CC(C)=CCc1c2c(c(O)c3c1Oc1cc(O)c4c(c1OC3=O)C=CC(C)(C)O4)C=CC(C)(C)O2` [GARCINISIDONE C], the viability at 48 h, 10 molar ratio relative to TPA in data set [4] is over 80%. The viability at 48 h, 1000 molar ratio relative to TPA in data set [5] is 70%. The Activity was 41.8% in [6], 0% in [1], 72.2% in data set [9] and 93.5% in data set [3]. Also, in [7], the viability at 48 h, 500 molar ratio relative to TPA was over 80%. Besides, in data set [8], the viability at 48 h, 100 molar ratio relative to TPA is over 80%. Further, in [2], the IC50 amounted to 370 molar ratio.
Consider `CC(C)=CCc1c(O)c2c(c3c1OC(C)(C)C=C3)Oc1cc(O)c3c(c1OC2=O)C=CC(C)(C)O3` [GARCINISIDONE D], for which the viability at 48 h, 10 molar ratio relative to TPA in [4] was over 80%. Besides, in data set [5], the viability at 48 h, 1000 molar ratio relative to TPA turned out to be 60%. In addition, the Activity stood at 40.4% in data set [6], 0% in data set [1], 72% in data set [9] and 92.8% in data set [3]. Moreover, in data set [7], the viability at 48 h, 500 molar ratio relative to TPA is over 80%. Moreover, the viability at 48 h, 100 molar ratio relative to TPA in [8] is over 80%. In data set [2], the IC50 is reported as 360 molar ratio.
Consider `COc1c(O)cc2c(c1CC=C(C)C)OC(=O)c1c(cc(O)c(CC=C(C)C)c1O)O2` [GARCINISIDONE A], for which the viability at 48 h, 10 molar ratio relative to TPA in data set [4] is over 80%. The viability at 48 h, 1000 molar ratio relative to TPA in data set [5] worked out at 70%. Besides, the Activity is 44.2% in [6], 0% in data set [1], 78.3% in [9] and 91.6% in data set [3]. The viability at 48 h, 500 molar ratio relative to TPA in data set [7] was over 80%. For the same molecule, in [8], the viability at 48 h, 100 molar ratio relative to TPA is over 80%. The IC50 in data set [2] is 365 molar ratio.
In the case of `CC(C)=CCc1c(O)c(CC=C(C)C)c2c(c1O)C(=O)Oc1c(cc(O)c3c1C=CC(C)(C)O3)O2` [GARCINISIDONE E], in data set [4], the viability at 48 h, 10 molar ratio relative to TPA was over 80%. For the same molecule, the viability at 48 h, 1000 molar ratio relative to TPA in [5] amounted to 70%. In addition, the Activity in [6] stood at 40%; in [1], 0%; in [9] it was 71.1%; in [3], 90.2%. Further, the viability at 48 h, 500 molar ratio relative to TPA in data set [7] was over 80%. Besides, the viability at 48 h, 100 molar ratio relative to TPA in [8] is over 80%. The IC50 in [2] was 350 molar ratio.
For `COc1c(O)cc2c(c1CC=C(C)C)OC(=O)c1c(cc3c(c1O)C=CC(C)(C)O3)O2` [GARCINISIDONE B], the viability at 48 h, 10 molar ratio relative to TPA in [4] is over 80%. The viability at 48 h, 1000 molar ratio relative to TPA in data set [5] worked out at 70%. Further, the Activity in [6] turned out to be 50.6%; in [1], 0%; in data set [9], 81.7%; in [3], 100%. In addition, in data set [7], the viability at 48 h, 500 molar ratio relative to TPA is over 80%. The viability at 48 h, 100 molar ratio relative to TPA in data set [8] is over 80%. Moreover, in [2], the IC50 is listed as 410 molar ratio.
